Data reported in ChEMBL document CHEMBL4354869, “pH-Dependent Grafting of Cancer Cells with Antigenic Epitopes Promotes Selective Antibody-Mediated Cytotoxicity” (J Med Chem, 2020).
Active and inactive are the calls of the source. The calls are words filed in the database; no cut-off is given here. Peptide text beside a SMILES is read from it. * marks the point of attachment. Dnp = O=[N+]([O-])c1ccc(*)c([N+](=O)[O-])c1

Tests used:
[1] = system: MDA-MB-231; assay: (§1) Induction of antibody dependent cytotoxicity against human MDA-MB-231 cells assessed as cell lysis at 500 nM incubated for 5 mins at pH 6 to 7.4 followed by compound washout prior to anti-DNP antibody addition for 30 mins and subsequent human haNK cell addition at 5:1 effector to target ratio measured after 4 hrs by LDH release assay relative to control; format: functional
How it was run: (§2)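 150000 MDA-MB-231 given conjugate 5 min at 37 °C, pH 7.4 or 6.0, washed at 4 °C, 25 μg/mL anti-DNP rabbit polyclonal 30 min 4 °C, then effectors 4 h at 37 °C: single-donor PBMCs at 50:1 in RPMI 1640, or haNK (F176V CD16 NK-92, IL-2-grown) at 5:1 in MEMα. Supernatant LDH; % lysis vs antibody+effector without peptide; mean ± SEM, n = 3–12.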

[2] = system: MDA-MB-231; assay: Induction of opsonization in human MDA-MB-231 cells assessed as increase in recruitment of anti-DNP antibody to cell surface at 1 uM measured after 1 hr at pH 6 to 7.4 by AlexaFluor-488-conjugated anti-DNP antibody based flow cytometry; format: functional
[3] = system: MDA-MB-231; assay: (§3) Cytotoxicity against human MDA-MB-231 cells assessed as increase in cell lysis at 0.5 to 1 uM incubated for 5 mins at pH 6 to 7.4 followed by compound washout prior to anti-FITC polyclonal rabbit antibody addition for 30 mins and subsequent human PBMC addition at 5:1 effector to target ratio measured after 4 hrs by LDH release assay; format: cell-based; details: mda-mb-231, pH 6, 1 µM
[4] = system: MDA-MB-231; assay: Cytotoxicity against human MDA-MB-231 cells assessed as increase in cell lysis at 0.5 to 1 uM incubated for 5 mins at pH 6 to 7.4 followed by compound washout prior to human haNK cell addition at 5:1 effector to target ratio measured after 4 hrs by LDH release assay; format: cell-based; details: mda-mb-231, pH 6, 4 h
[5] = system: MDA-MB-231; assay: as §1, with “>1 uM” for “500 nM”, “6” for “6 to 7.4”, “PBMC” for “haNK cell”, “assay” for “assay relative to control”; format: functional, cell-based
[6] = system: MDA-MB-231; assay: Induction of opsonization in human MDA-MB-231 cells assessed as increase in recruitment of anti-DNP antibody to cell surface at 1 uM preincubated for 5 mins at pH 6 to 7.4 followed by pooled human serum addition and measured in presence of FITC-labeled anti-human IgG antibody based flow cytometry; format: functional
How it was run: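 300000 MDA-MB-231 in suspension exposed to 1 μM conjugate 5 min, 37 °C, pH 7.4 or 6.0; washed; blocked with human IgG isotype control 100 μg/mL, 20 min 4 °C; 12.5% pooled human complement serum 20 min 4 °C; then 25 μg/mL FITC anti-human IgG 30 min 4 °C; PFA-fixed, flow cytometry; fold over pH 7.4 serum-only.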

[7] = system: MDA-MB-231; assay: Induction of opsonization in human MDA-MB-231 cells assessed as increase in recruitment of anti-DNP antibody to cell surface at 1 uM measured after 5 mins at pH 6 to 7.4 by AlexaFluor-488-conjugated anti-DNP antibody based immunofluorescence microscopic analysis; format: functional
How it was run: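 MDA-MB-231 grown on poly-L-lysine coverslips (~70% confluent), exposed to 1 μM conjugate 5 min at 37 °C, pH 7.4 or 6.0, methanol-fixed, stained 1 h at 37 °C with anti-DNP-A488 at 40 μg/mL, Hoechst counterstain; imaged with 20× objective.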

[8] = system: MDA-MB-231; assay: as §1, with “0.1 uM” for “500 nM”, “6” for “6 to 7.4”, “PBMC” for “haNK cell”; format: functional
[9] = system: MDA-MB-231; assay: Induction of opsonization in human MDA-MB-231 cells assessed as increase in recruitment of anti-DNP antibody to cell surface at 1 uM preincubated with AlexaFluor-488-conjugated anti-DNP antibody for 30 mins followed by cell addition at pH 6 to 7.4 by flow cytometry; format: functional, cell-based
[10] = Drug internalization in human MDA-MB-231 cells assessed as increase in fluorescence at 1 uM measured after 30 mins at pH 6 to 7.4 in presence of FITC-labeled anti-human IgG by flow cytometric method; format: ADME, cell-based; details: mda-mb-231, pH 6, 0.5 h
How it was run: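 Control for specificity: MDA-MB-231 treated with 1 μM conjugate at pH 7.4 or 6.0 (5–10 min, 37 °C), washed, then incubated ± 25 μg/mL FITC anti-human IgG in PBS/10% FBS, 30 min at 4 °C, fixed, read by flow cytometry.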

[11] = system: MDA-MB-231; assay: (§4) Induction of complement dependent cytotoxicity against human MDA-MB-231 cells assessed as cell lysis at 1 uM incubated for 5 mins at pH 7.4 followed by compound washout prior to anti-DNP antibody addition for 30 mins and subsequent pooled human serum addition measured after 4 hrs by LDH release assay; format: functional, cell-based
How it was run: (§5)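 240000 MDA-MB-231 exposed in suspension to 1 μM conjugate for 5 min, 37 °C, at pH 7.4 or 6.0, washed, 25 μg/mL unlabeled anti-DNP rabbit polyclonal 30 min 4 °C, then 12.5% pooled human complement serum in DMEM 4 h at 37 °C. Supernatant LDH (A490/A680); % lysis vs antibody-only cells without peptide.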

[12] = system: MDA-MB-231; assay: Cytotoxicity against human MDA-MB-231 cells assessed as increase in cell lysis at <=10 uM measured after 4 hrs by LDH release assay; format: cell-based; details: mda-mb-231, 4 h
[13] = system: MDA-MB-231; assay: as §3, with “haNK cell” for “PBMC”; format: cell-based; details: mda-mb-231, pH 6, 1 µM
How it was run: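 150000 target cells (MDA-MB-231; also LnCap, SK-OV-3 with haNK) treated with conjugate 5 min at 37 °C, pH 7.4 or 6.0, washed, 25 μg/mL anti-FITC rabbit polyclonal 30 min 4 °C, then 4 h at 37 °C with PBMCs at 50:1 (RPMI) or haNK at 5:1 (MEMα). LDH release; % lysis relative to antibody-only pH 7.4 cells; mean ± SEM, n = 3–12.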

[14] = system: MDA-MB-231; assay: (§6) Induction of antibody dependent cytotoxicity against human MDA-MB-231 cells assessed as induction of cell lysis at >500 nM incubated for 5 mins at pH 6 to 7.4 followed by compound washout prior to anti-DNP antibody addition for 30 mins and subsequent human haNK cell addition at 5:1 effector to target ratio measured after 4 hrs by LDH release assay; format: functional, cell-based; how it was run: as §2
[15] = system: MDA-MB-231; assay: as §6, with “increase in” for “induction of”, “lysis” for “lysis at >500 nM”, “PBMC” for “haNK cell”; format: functional, cell-based
[16] = system: MDA-MB-231; assay: as §1, with “1 uM” for “500 nM”, “6” for “6 to 7.4”, “PBMC” for “haNK cell”; format: functional
[17] = system: MDA-MB-231; assay: as §4, with “6” for “7.4”, “assay relative to control” for “assay”; format: functional; how it was run: as §5
[18] = system: MDA-MB-231; assay: Cytotoxicity against human MDA-MB-231 cells assessed as increase in cell lysis at 0.5 to 1 uM incubated for 5 mins at pH 6 to 7.4 followed by compound washout prior to human PBMC addition at 50:1 effector to target ratio measured after 4 hrs by LDH release assay; details: mda-mb-231, pH 6, 4 h
[19] = system: Lipid bilayer; assay: Binding affinity to POPC large unilamellar vesicle at 1:300 ratio measured after 30 mins at pH 5 to 7.4 by circular dichroism spectroscopic analysis
How it was run: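 Peptide (20 μM stock in 5 mM sodium phosphate pH 8.0; 7 μM final) mixed with POPC LUVs (extruded, 100 nm pores) at 1:300, pH lowered with HCl, 30 min RT. Far-UV CD 260–200 nm in 0.1 cm cuvette, ≥5 scans averaged, liposome spectrum subtracted; expressed as mean residue molar ellipticity.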

[20] = system: MDA-MB-231; assay: Induction of opsonization in human MDA-MB-231 cells assessed as increase in recruitment of anti-DNP antibody to cell surface at 1 uM measured after 5 to 10 mins at pH 6 to 7.4 by AlexaFluor-488-conjugated anti-DNP antibody based flow cytometry; format: functional
How it was run: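 Conjugate pre-incubated 1 h RT at 20 μM in 5 mM sodium phosphate pH 9.0, diluted, then pH adjusted with citrate buffer. MDA-MB-231 (350000 cells, suspension) exposed to 1 μM for 5 or 10 min, 37 °C, pH 7.4 or 6.0, washed, stained with 25 μg/mL anti-DNP-A488 30 min at 4 °C, PFA-fixed. Flow cytometry, ≥3000 events; fold over pH 7.4 antibody-only cells.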

With `CC[C@H](C)[C@H](NC(=O)[C@@H]1CCCN1C(=O)[C@H](CC(N)=O)NC(=O)[C@H](CCC(N)=O)NC(=O)[C@H](CCC(=O)O)NC(=O)[C@@H](N)CCCCNc1ccc([N+](=O)[O-])cc1[N+](=O)[O-])C(=O)N[C@@H](Cc1ccc(O)cc1)C(=O)N[C@@H](Cc1c[nH]c2ccccc12)C(=O)N[C@@H](C)C(=O)N[C@@H](CCCNC(=N)N)C(=O)N[C@@H](Cc1ccc(O)cc1)C(=O)N[C@@H](C)C(=O)N[C@@H](CC(=O)O)C(=O)N[C@@H](Cc1c[nH]c2ccccc12)C(=O)N[C@@H](CC(C)C)C(=O)N[C@@H](Cc1ccccc1)C(=O)N[C@H](C(=O)N[C@H](C(=O)N1CCC[C@H]1C(=O)N[C@@H](CC(C)C)C(=O)N[C@@H](CC(C)C)C(=O)N[C@@H](CC(C)C)C(=O)N[C@@H](CC(C)C)C(=O)N[C@@H](CCC(=O)O)C(=O)N[C@@H](CC(C)C)C(=O)N[C@@H](C)C(=O)N[C@@H](CC(C)C)C(=O)N[C@@H](CC(C)C)C(=O)N[C@H](C(=O)N[C@@H](CC(=O)O)C(=O)N[C@@H](C)C(=O)N[C@@H](CC(=O)O)C(=O)N[C@@H](CCC(=O)O)C(=O)NCC(=O)N[C@H](C(=O)NCC(N)=O)[C@@H](C)O)C(C)C)[C@@H](C)O)[C@@H](C)O` (H-K(Dnp)EQNPIYWARYADWLFTTPLLLLELALLVDADEGTG-NH2) the Activity [1] was 40%, the Activity [2] was “Active” and the Activity [3] was “Non-Toxic”. The Activity [4] was “Non-Toxic”, the Activity [5] was “inactive” and the Activity [6] was “Active”. The Activity [7] was “Active”, the Activity [8] was 20% and the Activity [9] was “Active”. For the same compound, the Drug uptake [10] was “Not Active”, the Activity [11] was “inactive” and the Activity [12] was “Non-Toxic”. For the same compound, the Activity [13] was “Non-Toxic”, the Activity [14] was “inactive” and the Activity [15] was “Dose-dependent effect”. For the same compound, the Activity [16] was 40%, the Activity [17] was 10% and the Activity [18] was “Non-Toxic”. For the same compound, the Activity [19] was “Active” and the Activity [20] was “Active”.
